Results: ChEMBL document CHEMBL1145179, “Synthesis and enzyme-specific activation of carbohydrate-geldanamycin conjugates with potent anticancer activity” (J Med Chem, 2005)

Tests used:
Type in all cases: functional, cell-based
[1] = system: MCF7; experiment: Inhibitory concentration against human Breast cancer MCF-7 cell lines
Procedure, shortened: (§1)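 MTS assay. Cells (2000-10 000) seeded in RPMI-1640 and grown 24 h, then exposed to various concentrations for 72 h at 37 °C under 5% CO₂. MTS (2 mg/ml) with PMS (25 µM) added for 3 h at 37 °C, and formazan read at 490 nm. IC50 taken from dose-response curves of % growth vs untreated control.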

[2] = system: SW-620; experiment: Inhibitory concentration against human colorectal carcinoma SW620 cell lines; procedure, shortened: as §1
[3] = system: K562; experiment: Inhibitory concentration against human leukemia K562 cell lines; procedure, shortened: as §1
[4] = system: HT-29; experiment: Inhibitory concentration against human colorectal carcinoma HT-29 cell lines; procedure, shortened: as §1
[5] = system: MCF7; experiment: Inhibitory concentration against human breast cancer MCF-7 cell lines; procedure, shortened: as §1

Compound | IC50 [1] [µM] | IC50 [2] [µM] | IC50 [3] [µM] | IC50 [4] [µM] | IC50 [5] [nM]
COC1/C=C\C=C(/C)C(=O)NC2=CC(=O)C(NCCO[C@@H]3O[C@@H](CO)[C@@H](O)[C@H](O)[C@@H]3O)=C(C[C@@H](C)C[C@H](OC)[C@H](O)C(C)/C=C(\C)[C@@H]1OC(N)=O)C2=O (stereo partly drawn) | 0.754 | 0.0702 | 0.381 | 0.105 | –
COC1/C=C\C=C(/C)C(=O)NC2=CC(=O)C(NCCCO[C@@H]3O[C@@H](CO)[C@H](O)[C@H](O)[C@@H]3O)=C(C[C@@H](C)C[C@H](OC)[C@H](O)C(C)/C=C(\C)[C@@H]1OC(N)=O)C2=O (stereo partly drawn) | > 12 | > 14 | > 14 | > 6 | –
COC1/C=C\C=C(/C)C(=O)NC2=CC(=O)C(NCCO[C@@H]3O[C@@H](CO)[C@@H](O[C@@H]4O[C@@H](CO)[C@H](O)[C@H](O)[C@@H]4O)[C@H](O)[C@@H]3O)=C(C[C@@H](C)C[C@H](OC)[C@H](O)C(C)/C=C(\C)[C@@H]1OC(N)=O)C2=O (stereo partly drawn) | > 22 | > 20 | > 25 | > 25 | –
COC1/C=C\C=C(/C)C(=O)NC2=CC(=O)C(NCCCCCO[C@@H]3O[C@@H](CO)[C@H](O)[C@H](O)[C@@H]3O)=C(C[C@@H](C)C[C@H](OC)[C@H](O)C(C)/C=C(\C)[C@@H]1OC(N)=O)C2=O (stereo partly drawn) | > 17 | > 13 | > 19 | > 13 | –
COC1=C2C[C@@H](C)C[C@H](OC)[C@H](O)[C@@H](C)/C=C(\C)[C@H](OC(N)=O)[C@@H](OC)/C=C\C=C(/C)C(=O)NC(=CC1=O)C2=O [GELDANAMYCIN] | – | 0.0062 | 0.0221 | 0.0245 | 6.5
COC1/C=C\C=C(/C)C(=O)NC2=CC(=O)C(NCCOCCO[C@@H]3O[C@@H](CO)[C@H](O)[C@H](O)[C@@H]3O)=C(C[C@@H](C)C[C@H](OC)[C@H](O)C(C)/C=C(\C)[C@@H]1OC(N)=O)C2=O (stereo partly drawn) | > 22 | > 11 | > 15 | > 13 | –
COC1/C=C\C=C(/C)C(=O)NC2=CC(=O)C(NCCO[C@@H]3O[C@@H](CO)[C@H](O)[C@H](O)[C@@H]3O)=C(C[C@@H](C)C[C@H](OC)[C@H](O)C(C)/C=C(\C)[C@@H]1OC(N)=O)C2=O (stereo partly drawn) | > 25 | > 8 | > 23 | > 14 | –
